# The source made the active and inactive calls. The rule behind the calls is not given here.
# Legend:
# Tubulin (Sus scrofa) [1] = molecular target: T1, Tubulin (Sus scrofa) (UniProt P02554+P02550); assay: Displacement of [3H]-colchicine from pig brain tubulin at 5 uM after 10 mins by scintillation counting analysis relative to control
# Tubulin (Sus scrofa) [2] = molecular target: T1, Tubulin (Sus scrofa); assay: Displacement of [3H]-colchicine from pig brain tubulin at 1 uM after 10 mins by scintillation counting analysis relative to control
# MDA-MB-468 = assay: Cytotoxicity against human MDA-MB-468 cells assessed as growth inhibition after 48 hrs by SRB assay; format: functional; details: MDA-MB-468, 48 h
# BT-549 = assay: Cytotoxicity against human BT549 cells assessed as growth inhibition after 48 hrs by SRB assay; format: functional; details: BT-549, 48 h
# MDA-MB-231 = assay: Cytotoxicity against human MDA-MB-231 cells assessed as growth inhibition after 48 hrs by SRB assay; format: functional; details: MDA-MB-231, 48 h
# MCF7 = assay: Cytotoxicity against human MCF7 cells assessed as growth inhibition after 48 hrs by SRB assay; format: functional; details: MCF7, 48 h
# UO-31 = assay: Cytotoxicity against human UO31 cells assessed as growth inhibition after 48 hrs by SRB assay; format: functional; details: UO-31, 48 h
# TK-10 = assay: Cytotoxicity against human TK10 cells assessed as growth inhibition after 48 hrs by SRB assay; format: functional; details: TK-10, 48 h
# RXF 393 = assay: Cytotoxicity against human RXF393 cells assessed as growth inhibition after 48 hrs by SRB assay; format: functional; details: RXF 393, 48 h
# ACHN = assay: Cytotoxicity against human ACHN cells assessed as growth inhibition after 48 hrs by SRB assay; format: functional
# A498 = assay: Cytotoxicity against human A498 cells assessed as growth inhibition after 48 hrs by SRB assay; format: functional; details: A498, 48 h
# 786-0 = assay: Cytotoxicity against human 786-0 cells assessed as growth inhibition after 48 hrs by SRB assay; format: functional; details: 786-0, 48 h
# SK-OV-3 = assay: Cytotoxicity against human SKOV3 cells assessed as growth inhibition after 48 hrs by SRB assay; format: functional; details: SK-OV-3, 48 h
# [3] = Cytotoxicity against human NCI-ADR-RES cells assessed as growth inhibition after 48 hrs by SRB assay; format: functional
# OVCAR-8 = assay: Cytotoxicity against human OVCAR8 cells assessed as growth inhibition after 48 hrs by SRB assay; format: functional; details: OVCAR-8, 48 h
# OVCAR-5 = assay: Cytotoxicity against human OVCAR5 cells assessed as growth inhibition after 48 hrs by SRB assay; format: functional; details: OVCAR-5, 48 h
# OVCAR-4 = assay: Cytotoxicity against human OVCAR4 cells assessed as growth inhibition after 48 hrs by SRB assay; format: functional; details: OVCAR-4, 48 h
# OVCAR-3 = assay: Cytotoxicity against human OVCAR3 cells assessed as growth inhibition after 48 hrs by SRB assay; format: functional; details: OVCAR-3, 48 h
# UACC-62 = assay: Cytotoxicity against human UACC62 cells assessed as growth inhibition after 48 hrs by SRB assay; format: functional; details: UACC-62, 48 h
# SK-MEL-2 = assay: Cytotoxicity against human SK-MEL-2 cells assessed as growth inhibition after 48 hrs by SRB assay; format: functional; details: SK-MEL-2, 48 h
# M14 = assay: Cytotoxicity against human M14 cells assessed as growth inhibition after 48 hrs by SRB assay; format: functional; details: M14, 48 h
# LOX IMVI = assay: Cytotoxicity against human LOXIMVI cells assessed as growth inhibition after 48 hrs by SRB assay; format: functional
# U-251 = assay: Cytotoxicity against human U251 cells assessed as growth inhibition after 48 hrs by SRB assay; format: functional; details: U-251, 48 h
# SF-539 = assay: Cytotoxicity against human SF539 cells assessed as growth inhibition after 48 hrs by SRB assay; format: functional; details: SF-539, 48 h
# SF-295 = assay: Cytotoxicity against human SF295 cells assessed as growth inhibition after 48 hrs by SRB assay; format: functional; details: SF-295, 48 h
# SF-268 = assay: Cytotoxicity against human SF268 cells assessed as growth inhibition after 48 hrs by SRB assay; format: functional; details: SF-268, 48 h
# SW-620 = assay: Cytotoxicity against human SW620 cells assessed as growth inhibition after 48 hrs by SRB assay; format: functional; details: SW-620, 48 h
# HT-29 = assay: Cytotoxicity against human HT-29 cells assessed as growth inhibition after 48 hrs by SRB assay; format: functional; details: HT-29, 48 h
# HCT-15 = assay: Cytotoxicity against human HCT15 cells assessed as growth inhibition after 48 hrs by SRB assay; format: functional; details: HCT-15, 48 h
# HCT-116 = assay: Cytotoxicity against human HCT116 cells assessed as growth inhibition after 48 hrs by SRB assay; format: functional; details: HCT-116, 48 h
# HCC 2998 = assay: Cytotoxicity against human HCC2998 cells assessed as growth inhibition after 48 hrs by SRB assay; format: functional; details: HCC 2998, 48 h
# NCI-H522 = assay: Cytotoxicity against human NCI-H522 cells assessed as growth inhibition after 48 hrs by SRB assay; format: functional; details: NCI-H522, 48 h
# COLO 205 = assay: Cytotoxicity against human COLO205 cells assessed as growth inhibition after 48 hrs by SRB assay; format: functional; details: COLO 205, 48 h
# NCI-H460 = assay: Cytotoxicity against human NCI-H460 cells assessed as growth inhibition after 48 hrs by SRB assay; format: functional; details: NCI-H460, 48 h
# NCI-H322M = assay: Cytotoxicity against human NCI-H322M cells assessed as growth inhibition after 48 hrs by SRB assay; format: functional
# HOP-92 = assay: Cytotoxicity against human HOP92 cells assessed as growth inhibition after 48 hrs by SRB assay; format: functional; details: HOP-92, 48 h
# HOP-62 = assay: Cytotoxicity against human HOP62 cells assessed as growth inhibition after 48 hrs by SRB assay; format: functional; details: HOP-62, 48 h
# A549 = assay: Cytotoxicity against human A549 cells assessed as growth inhibition after 48 hrs by SRB assay; format: functional; details: A549, 48 h
# SR = assay: Cytotoxicity against human SR cells assessed as growth inhibition after 48 hrs by SRB assay; format: functional
# MOLT-4 = assay: Cytotoxicity against human MOLT4 cells assessed as growth inhibition after 48 hrs by SRB assay; format: functional; details: MOLT-4, 48 h
# K562 = assay: Cytotoxicity against human K562 cells assessed as growth inhibition after 48 hrs by SRB assay; format: functional; details: K562, 48 h
# HL-60(TB) = assay: Cytotoxicity against human HL-60(TB) cells assessed as growth inhibition after 48 hrs by SRB assay; format: functional; details: HL-60, 48 h
# CCRF-CEM = assay: Cytotoxicity against human CCRF-CEM cells assessed as growth inhibition after 48 hrs by SRB assay; format: functional
# MDA-MB-435 = assay: Cell cycle arrest in human MDA-MB-435 cells assessed as […] at 25 nM after 24 hrs by FACS flow cytometric analysis; format: functional, cell-based
# Procedure, shortened: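 MDA-MB-435 cells plated and allowed to adhere 24 h, then exposed to drug for 24 h. Cells harvested, stained with Krishan's reagent, and DNA content analysed by flow cytometry.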
# T1 sequence (P02550 whole entry, looked up): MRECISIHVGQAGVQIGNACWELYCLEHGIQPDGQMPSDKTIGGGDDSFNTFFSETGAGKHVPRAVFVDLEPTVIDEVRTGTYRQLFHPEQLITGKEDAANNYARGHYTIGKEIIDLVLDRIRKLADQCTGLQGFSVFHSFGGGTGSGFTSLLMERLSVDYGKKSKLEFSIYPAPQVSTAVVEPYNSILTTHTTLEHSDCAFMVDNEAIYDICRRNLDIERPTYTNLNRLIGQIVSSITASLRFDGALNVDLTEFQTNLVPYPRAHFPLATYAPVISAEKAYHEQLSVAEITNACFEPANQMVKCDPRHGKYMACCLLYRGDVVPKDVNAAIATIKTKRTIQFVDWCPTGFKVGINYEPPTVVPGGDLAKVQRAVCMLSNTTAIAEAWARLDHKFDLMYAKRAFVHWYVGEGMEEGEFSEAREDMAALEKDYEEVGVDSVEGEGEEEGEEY
# T1 sequence (P02554 whole entry, looked up): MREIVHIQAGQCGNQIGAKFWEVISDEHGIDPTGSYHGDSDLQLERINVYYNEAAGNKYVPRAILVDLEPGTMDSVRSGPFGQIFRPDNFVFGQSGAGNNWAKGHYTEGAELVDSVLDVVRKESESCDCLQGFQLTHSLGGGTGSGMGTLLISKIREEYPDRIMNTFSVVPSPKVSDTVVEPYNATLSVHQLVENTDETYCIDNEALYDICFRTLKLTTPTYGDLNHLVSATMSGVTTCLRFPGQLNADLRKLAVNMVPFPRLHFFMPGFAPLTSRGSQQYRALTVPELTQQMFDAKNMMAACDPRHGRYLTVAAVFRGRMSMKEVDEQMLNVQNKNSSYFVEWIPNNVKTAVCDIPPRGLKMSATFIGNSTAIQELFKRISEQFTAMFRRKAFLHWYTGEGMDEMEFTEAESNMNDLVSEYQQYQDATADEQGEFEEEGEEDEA
structure (smiles),measurement,setting,value
COc1ccc(N(C)c2nc(C)nc3c2CCC3)cc1.Cl,inhibition,Tubulin (Sus scrofa) [1],92%
same,inhibition,Tubulin (Sus scrofa) [2],70%
same,GI50,MDA-MB-468,< 10 nM
same,GI50,BT-549,21.8 nM
same,GI50,MDA-MB-231,25.9 nM
same,GI50,MCF7,< 10 nM
same,GI50,UO-31,46.1 nM
same,GI50,TK-10,42.7 nM
same,GI50,RXF 393,< 10 nM
same,GI50,ACHN,< 10 nM
same,GI50,A498,< 10 nM
same,GI50,786-0,17.8 nM
same,GI50,SK-OV-3,14.6 nM
same,GI50,[3],< 10 nM
same,GI50,OVCAR-8,21.8 nM
same,GI50,OVCAR-5,36.4 nM
same,GI50,OVCAR-4,22.9 nM
same,GI50,OVCAR-3,< 10 nM
same,GI50,UACC-62,< 10 nM
same,GI50,SK-MEL-2,11.9 nM
same,GI50,M14,< 10 nM
same,GI50,LOX IMVI,18.4 nM
same,GI50,U-251,< 10 nM
same,GI50,SF-539,< 10 nM
same,GI50,SF-295,< 10 nM
same,GI50,SF-268,13.9 nM
same,GI50,SW-620,< 10 nM
same,GI50,HT-29,< 10 nM
same,GI50,HCT-15,< 10 nM
same,GI50,HCT-116,< 10 nM
same,GI50,HCC 2998,16.4 nM
same,GI50,NCI-H522,< 10 nM
same,GI50,COLO 205,< 10 nM
same,GI50,NCI-H460,10.3 nM
same,GI50,NCI-H322M,48.8 nM
same,GI50,HOP-92,16 nM
same,GI50,HOP-62,< 10 nM
same,GI50,A549,15 nM
same,GI50,SR,< 10 nM
same,GI50,MOLT-4,27.8 nM
same,GI50,K562,< 10 nM
same,GI50,HL-60(TB),< 10 nM
same,GI50,CCRF-CEM,< 10 nM
same,Activity,MDA-MB-435,Active

# Reference: ChEMBL document CHEMBL2424583, “Structure-activity relationship and in vitro and in vivo evaluation of the potent cytotoxic anti-microtubule agent N-(4-methoxyphenyl)-N,2,6-trimethyl-6,7-dihydro-5H-cyclopenta[d]pyrimidin-4-aminium chloride and its analogues as antitumor agents” (J Med Chem, 2013)
